High-throughput results: PubChem, several laboratories
NadD inh = inhibitors of Staphylococcus aureus NadD. purified NadD enzyme, colorimetric absorbance read-out. inhibition, % at 20 µM. actives 0.78% (n = 360,000); in the data active = inhibition above about 26%
HCV core dimer = HCV core protein dimerization inhibition; inhibition, % at 5 µM; actives 0.33% (n = 300,000); TR-FRET GST/Flag-core106 dimerization, 1536-well;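 active = inhibition above the mean of all tested compounds plus 3 SD, set per screening campaign, cut at about 45% in these data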
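Assay system: GST-tagged and Flag-tagged HCV core protein residues 1-106 / Times: compound-protein-antibody incubation 4 h at 22.5 °C / Signal: time-resolved FRET, ex 340 nm, em 617 and 671 nm / Evaluation: % inhibition based on acceptor/donor emission ratio / Benchmarks: wells lacking GST-core106 and wells with excess unlabelled core106 / Repeats: singlicate, one well per compound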
ABHD5-PLIN5 inh = inhibitors of human ABHD5-perilipin-5 interaction; AID 602281; inhibition, % at 4 µM; Split G. princeps luciferase complementation, luminescence, 4 h; actives 0.78% (n = 360,000);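 active = inhibition above the mean inhibition across every tested compound plus 3 SD, cut at about 22% in these data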;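 note: 0% = DMSO only wells and the 100% control is not disclosed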
rCAG binder = binds r(CAG) RNA repeats; r(CAG) RNA repeat, TO-PRO-1 dye displacement fluorescence; inhibition, % at 3 µM; actives 1.3% (n = 370,000);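 active = inhibition above the plate cutoff, the mean of all test compounds on that plate plus 3 SD, cut at about 35% in these data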;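 note: 0% = DMSO alone and 100% = 100 µM mitoxantrone as full dye displacement; higher means more dye released from RNA so lower well fluorescence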
ABHD5-PLIN5 conf = ABHD5-PLIN5 interaction inhibition, confirmed; biochemical ABHD5-PLIN5 interaction, luminescence; inhibition, % at 4 µM; shares compounds with ABHD5-PLIN5 inh; actives 67% (n = 2,200); AID 651612; in the data active = inhibition above about 23%;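 note: 0% = DMSO vehicle wells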
HNF4 counter = active in HNF4 split-luciferase counter-screen for ABHD5-PLIN5 inhibitors. shares compounds with ABHD5-PLIN5 inh. HNF4 dimerization, luminescence, biochemical. inhibition, % at 4 µM. actives 77% (n = 2,200);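 active = mean inhibition across replicate wells exceeding the computed hit threshold, cut at about 13% in these data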;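 note: light from luciferase halves that rejoin when HNF4 fusion proteins dimerize; 0% = DMSO only wells and the 100% control is not given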
The depositor's hits bear a star; · = no result shown. Hits are enriched below; roughly 2.6% of the tested compounds scored in any of these assays.

SMILES	NadD inh	HCV core dimer	ABHD5-PLIN5 inh	rCAG binder	ABHD5-PLIN5 conf	HNF4 counter
Cc1cccc(C)c1NC(=O)COC(=O)c1cc(S(=O)(=O)Nc2ccc(Cl)cc2)ccc1O	4	·	2	11	·	·
CC(C)(C)N/N=C1\CC(c2ccccc2)Oc2ccccc21 (centres undefined)	2	-3	-5	-1	·	·
CC(/C=C/c1cccc([N+](=O)[O-])c1)=N/NC(=O)c1cccnc1	4	-6	29*	1	20	16*
O=C(N/N=C\c1ccccc1OCc1ccccc1)c1ccco1	-3	6	-1	2	·	·
COc1ccc(C(=O)c2c(C)c3ccccc3n2CC(O)CNC(C)C)cc1 (centres undefined)	-5	-5	26*	7	5	0
O=C(/C=C/c1ccc2c(c1)OCCO2)c1ccccc1	-7	5	27*	4	56*	43*
O=C(/C=C/c1cccc(Cl)c1)c1nc2ccccc2[nH]1	8	5	61*	18	98*	99*
Cc1nc([N+](=O)[O-])cn1CC(Cl)Cn1cc([N+](=O)[O-])nc1C	·	·	·	3	·	·
O=C(Nc1ccc(Cl)cc1)Nc1ccccc1C(=O)N1CCCC1	·	·	·	3	·	·
CC(=O)c1ccc2noc(-c3cccc(C)c3)c2c1	-6	0	2	6	·	·
O=C1C=CC(=O)N1CCNc1ncc(C(F)(F)F)cc1Cl	4	·	45*	0	61*	107*
CCN(CC)c1ccc(C(=C2C=CC(=[N+](CC)CC)C=C2)c2ccc(N(CC)CC)cc2)cc1	6	·	64*	22	58*	58*
Cc1ccc(S(=O)(=O)NC2CCCCC2)cc1C(=O)N1CCC(C(N)=O)CC1	-2	·	36*	-1	6	2
O=C(CCN1C(=O)/C(=C/c2ccc(F)cc2)SC1=S)Nc1cccnc1	14	11	6	3	·	·
Cc1ccc(C2Nc3ccc4ccccc4c3C3=C2C(=O)CC(C)(C)C3)o1 (centres undefined)	0	0	30*	·	4	7
O=C(O)/C=C/C(=O)c1c(-c2ccccc2)[nH]c2ccccc12	0	24	62*	3	96*	94*
Cc1oc2c(c1C(=O)c1ccccc1)C(=O)C(=O)c1ccccc1-2	11	-6	-14	6	·	·
Cc1ccc(NS(=O)(=O)c2ccc(N3CCN(c4ccc(O)cc4)CC3)c([N+](=O)[O-])c2)c(C)c1	19	8	35*	17	12	10
CCCCCCCCN1C(=O)[C@@H](CC(=O)N2CCN(C(=O)c3ccco3)CC2)C[C@@]2(C(=O)OC)C1=C[C@H](C1CCCC1)O[C@@H]2C	·	·	·	13	·	·
CCOC(=O)[C@@]12CCCC3=C1N(CCC3)C(=O)[C@H]2CC(=O)N1CCN(C(=O)C2CC2)CC1	·	·	·	-4	·	·
O=S(=O)(CS(=O)(=O)c1ccc(Br)cc1)c1ccc(Br)cc1	·	·	·	6	·	·
O=C1C(O)=C(O)C(=O)c2ccccc21	-1	-30	42*	5	7	67*
O=C(C[n+]1cccc(CNC(=O)c2ccc(OC(F)F)cc2)c1)Nc1ccc(SC(F)F)cc1	-2	-11	29*	11	16	3
Cc1noc(C)c1NC(=O)N(C)C[C@@H]1OCc2cn(nn2)CCCC(=O)N([C@@H](C)CO)C[C@H]1C	·	·	·	2	·	·
CCCC1=C(C(=O)OCC)C(c2ccco2)n2ncnc2N1 (centres undefined)	-5	0	0	-1	·	·
SMILES	NadD inh	HCV core dimer	ABHD5-PLIN5 inh	rCAG binder	ABHD5-PLIN5 conf	HNF4 counter
Cc1ccc(SCC2=NN(c3nc(C)cc(C)n3)C(=O)C2)cc1	0	-3	2	7	·	·
CN1/C(=C/C=C/c2n(C)c3cc([N+](=O)[O-])c([N+](=O)[O-])cc3[n+]2C)C(C)(C)c2ccccc21	0	·	34*	22	35*	56*
CC(=O)OCCNc1cc(Sc2nc3ccccc3[nH]2)c2nonc2c1[N+](=O)[O-]	4	-6	60*	12	71*	112*
COC(=O)c1sc(-c2ccc(Cl)cc2)cc1NC(=O)CSCC(=O)O	-16	11	-6	27	·	·
Cc1cc(C)cc(N2C(=O)C=CC2=O)c1	3	·	35*	6	29*	89*
N#CCSc1ccccc1NC(=O)COc1ccc(-c2nnco2)cc1	-5	·	-3	6	·	·
Nc1sccc1C(=O)NCc1ccccc1	·	·	36*	8	14	49*
O=C(COC(=O)c1ccco1)Nc1nc2c(F)c(F)c(F)cc2s1	-1	4	-6	33	·	·
Cc1ccc(OCc2n[nH]c(=S)n2C2CCCCC2)cc1	4	-2	-3	3	·	·
COc1cccc(-c2sc3ccccc3c2-c2ccc(OCCN(C)C)cc2)c1	9	·	30*	-1	20	0
C=C(C)[C@@H]1C2=CC(C(=O)OC)=C(C[C@H](C(=C)C)[C@H]3O[C@H]3C3=C[C@H]1OC3=O)O2	3	·	63*	-2	87*	78*
CCOc1cc(/C=C\[N+](=O)[O-])ccc1OCC(=O)N1CCOCC1	-1	0	29*	7	70*	70*
CC1Sc2ccc(S(=O)(=O)N3CCC(C(=O)NCc4ccc(Cl)cc4)CC3)cc2NC1=O (centres undefined)	0	6	27*	2	43*	·
Cc1nnc(N2C(=O)C(O)=C(C(=O)c3ccco3)C2c2cccc([N+](=O)[O-])c2)s1 (centres undefined)	2	4	10	4	·	·
C#CCOCCOCCOCCNc1nc(N2CCN(C(=O)CCCCCCCCCCNC(=O)[C@@H](CCSC)n3cc(CCO)nn3)CC2)nc(N2CCN(C(=O)CCCCCCCCCCNC(=O)[C@@H]([C@H](C)O)n3cc(C)nn3)CC2)n1	9	18	53*	17	8	-17
COCOCCn1cc(CN2CCS(=O)(=O)N(Cc3ccc(-c4ccc(OC)cc4)cc3)C(C)C2=O)nn1 (centres undefined)	2	·	5	10	·	·
CC(Sc1ccsc1[N+](=O)[O-])C(=O)NCc1ccco1 (centres undefined)	2	20	28*	9	10	21*
COc1ccc(-c2ccc3c(c2)S(=O)(=O)c2cccc(C(=O)NCc4cccc(OC(F)(F)F)c4)c2C3=O)cc1OC	14	·	-14	·	·	·
CCCCn1c(SC(C)C(=O)c2ccc(OC)cc2)nc2cc(S(N)(=O)=O)ccc21 (centres undefined)	-2	0	5	8	·	·
CC[n+]1c(C)sc2c(C)cc(C)cc21	2	2	-16	-3	·	·
COC(=O)c1ccc2nc(-c3ccco3)c(Cc3ccccc3C(F)(F)F)n2c1	19	·	52*	22	24*	66*
COc1ccccc1CNCC(O)Cn1c2ccccc2c2ccccc21 (centres undefined)	-4	-4	35*	12	9	-2
